Screening results (PubChem)
NPY2 pot ag: potentiates or activates human NPY-Y2 receptor | cells expressing NPY-Y2, potentiator/agonist read-out | hit rate 0.45% among 220,000 | P49146 | activation, % at 3.6 µM | AID 1359; in the data active = activation above about 27%;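 note: cells stimulated with NPY near EC25 plus isoproterenol at EC100; 0% = vehicle plus submaximal agonist and 100% = vehicle plus saturating agonist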
Target sequence (P49146 whole entry, looked up): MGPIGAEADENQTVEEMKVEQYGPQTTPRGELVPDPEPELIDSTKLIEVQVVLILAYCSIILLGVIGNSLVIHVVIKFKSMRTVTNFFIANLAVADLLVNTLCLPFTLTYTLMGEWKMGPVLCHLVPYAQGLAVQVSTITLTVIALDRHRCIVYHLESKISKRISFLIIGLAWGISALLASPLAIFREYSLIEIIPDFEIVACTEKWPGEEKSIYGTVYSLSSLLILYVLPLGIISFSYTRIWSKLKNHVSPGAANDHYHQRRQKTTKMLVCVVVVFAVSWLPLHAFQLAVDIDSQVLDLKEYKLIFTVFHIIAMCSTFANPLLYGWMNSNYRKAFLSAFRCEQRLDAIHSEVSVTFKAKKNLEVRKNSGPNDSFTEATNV
NPY-Y2 antag: blocks the human neuropeptide Y Y2 receptor; P49146; NPY-Y2 expressing cells, antagonist mode; inhibition, % at 2.7 µM; hit rate 0.99% among 140,000; in the data active = inhibition above about 17%;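 note: 0% = vehicle with agonist challenge and 100% = reference antagonist with challenge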
NPY-Y1 antag: blocks the human neuropeptide Y Y1 receptor. P25929. HEK293-CNG Y1 cells, membrane potential fluorescence; NPY at EC95, then isoproterenol. inhibition, % at 3.6 µM. hit rate 1% among 200,000;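 active = inhibition above the campaign mean inhibition of all tested compounds plus 3 SD, cut at about 20% in these data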;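 note: 0% = DMSO wells given NPY plus isoproterenol and 100% = isoproterenol alone without NPY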
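Material: Y1- and CNG-channel-expressing HEK293 cells / Probe or stimulus: NPY 25 nM then isoproterenol 1 µM plus Ro 20-1724 25 µM / Doses: 3.6 µM single dose, DMSO 0.4% / Schedule: compound incubation 1 h at room temperature, readout 45 min post-stimulation / Signal: membrane potential fluorescence / Benchmarks: isoproterenol-only wells as full block versus NPY-plus-isoproterenol wells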
m-calpain inh: blocks pig calpain II enzyme activity. purified calpain II, fluorogenic peptide substrate, 30 min. inhibition, % at 16 µM. hit rate 0.37% among 220,000;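 active = inhibition above about 50%, limit read from the data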
NPY1 pot ag: potentiates or activates human NPY-Y1 receptor; P25929; activation, % at 3.6 µM; NPY-Y1 expressing cells, potentiator/agonist activation; hit rate 0.37% among 220,000; in the data active = activation above about 33%, passing the limit was not always enough;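 note: cells stimulated with NPY at EC10 then isoproterenol at EC100; 0% = low agonist plus stimulus and 100% = saturating agonist plus stimulus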
TbHK1 inh: T. brucei hexokinase 1 inhibition; recombinant TbHK1, G6PDH-coupled NADH A340; inhibition, % at 10 µM; hit rate 0.11% among 220,000; AID 1430;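 active = inhibition of 50% or more in the single-dose primary screen; inactive = inhibition below 50%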
* hit, by the source's call. Only some compounds are listed: those with a hit (about 2.3% of all), similar ones and a draw of the others.

What do the screens show for `COc1ccc(-n2c(SCC(=O)Nc3ccc(Br)cc3)nc(O)cc2=O)cc1`?
NPY2 pot ag: 13; m-calpain inh: -23; NPY1 pot ag: 7; TbHK1 inh: 0

How did CCOC(=O)c1c(N)sc2c(OCC)c(Br)ccc12 do in these assays?
NPY2 pot ag: -9; NPY-Y2 antag: 8; NPY-Y1 antag: 7; m-calpain inh: 40; NPY1 pot ag: -23; TbHK1 inh: 4

What do the screens show for `COc1ccc(N2C(=O)N(Cc3ccccc3F)c3ccccc3S2(=O)=O)cc1`?
NPY2 pot ag: -11; NPY-Y1 antag: -1; m-calpain inh: 58*; NPY1 pot ag: 7; TbHK1 inh: 6

Results for CCOc1ccc(NC(=O)C2C3CCC4C(CCC32)C4(Cl)Cl)cc1 (configuration not stated) ?
NPY2 pot ag: 8; NPY-Y1 antag: 7; m-calpain inh: -10; NPY1 pot ag: 0; TbHK1 inh: 1

Results for CCOC(=O)c1ccc(CC(=O)c2ccc(O)cc2O)o1 ?
NPY2 pot ag: 35*; NPY-Y2 antag: 2; NPY-Y1 antag: -3; m-calpain inh: 7; NPY1 pot ag: 34; TbHK1 inh: -65

What do the screens show for `CCc1ccc(NC(=O)c2ccccc2SC)cc1`?
NPY2 pot ag: -17; NPY-Y1 antag: 5; m-calpain inh: 11; NPY1 pot ag: -22; TbHK1 inh: -3

How did COC(=O)c1cc(OC)nc2ccc(Br)cc12 do in these assays?
NPY2 pot ag: -7; m-calpain inh: -16; NPY1 pot ag: -8; TbHK1 inh: -5

What do the screens show for `CCOC(=O)c1c(NC(=O)CSc2nnc(C)s2)sc2c1CCCCC2`?
NPY2 pot ag: -16; NPY-Y2 antag: 20*; NPY-Y1 antag: 39*; m-calpain inh: -1; NPY1 pot ag: -22; TbHK1 inh: -17

What do the screens show for `NC1=NS(=O)(=O)NC1c1ccc(F)cc1` (configuration not stated)?
NPY2 pot ag: -9; NPY-Y1 antag: 0; m-calpain inh: 1; NPY1 pot ag: -6; TbHK1 inh: -9

Results for Cc1cccc2cc3c(NC(=O)C(C)C)nn(C)c3nc12 ?
NPY2 pot ag: 2; NPY-Y2 antag: -1; NPY-Y1 antag: -1; m-calpain inh: -220; NPY1 pot ag: -1; TbHK1 inh: -1

Results for Cc1nc2sccn2c(=O)c1CCN1CCC(=C(c2ccccc2)c2ccc(F)cc2)CC1 ?
NPY2 pot ag: -8; NPY-Y2 antag: 44*; NPY-Y1 antag: 40*; m-calpain inh: -15; NPY1 pot ag: -92; TbHK1 inh: -7

Results for O=C(/C(=N\Nc1ccc(Br)cc1)Sc1nnnn1-c1ccccc1)c1ccccc1 ?
NPY2 pot ag: 6; NPY-Y2 antag: 1; NPY-Y1 antag: -2; m-calpain inh: -44; NPY1 pot ag: -9; TbHK1 inh: -2

How did Cc1ccc(-c2c(C(=O)N(C)Cc3ccccc3)oc(=O)c3ccccc23)cc1 do in these assays?
NPY2 pot ag: -20; NPY-Y2 antag: 34*; NPY-Y1 antag: 35*; m-calpain inh: 36; NPY1 pot ag: -29; TbHK1 inh: 33

Results for O=C(c1cccs1)N1CCN(c2ncc(Br)cn2)CC1 ?
NPY2 pot ag: -7; m-calpain inh: -9; NPY1 pot ag: 12; TbHK1 inh: -9

Results for COCCCNC(=O)c1c(N)n(/N=C/c2cccs2)c2nc3ccccc3nc12 ?
NPY2 pot ag: 6; NPY-Y2 antag: 19*; NPY-Y1 antag: 7; m-calpain inh: inactive; NPY1 pot ag: -2; TbHK1 inh: -33

What do the screens show for `OC12CCCCC1C(c1ccc3c(c1)OCO3)N(Cc1ccc(F)cc1)CC2` (configuration not stated)?
NPY2 pot ag: 8; NPY-Y2 antag: 10; NPY-Y1 antag: 15; m-calpain inh: 20; NPY1 pot ag: 2; TbHK1 inh: -2

How did Cc1ccc(NC2=C/C(=N/S(=O)(=O)c3cccs3)c3ccccc3C2=O)cc1C do in these assays?
NPY2 pot ag: -10; NPY-Y2 antag: -3; NPY-Y1 antag: 6; m-calpain inh: 50*; NPY1 pot ag: -23; TbHK1 inh: 10
